Source: ChEMBL document CHEMBL1139474, “Cellular apoptosis and cytotoxicity of phenolic compounds: a quantitative structure-activity relationship study” (J Med Chem, 2005)

Tests used:
[1] = tested on: L1210; assay: Cytotoxicity against mouse L1210 cells; details: mouse, l1210
[2] = tested on: L1210; assay: Activity against caspase-mediated apoptosis in mouse L1210 cells; format: functional
[3] = tested on: CCRF-CEM; assay: Cytotoxicity against human CCRF-CEM cells
[4] = Cytotoxicity against human CEM/VLB cells
[5] = tested on: L1210; assay: Activity against caspase-mediated apoptosis in mouse L1210 cells at 0.1 mM; format: functional
[6] = tested on: HL-60; assay: Cytotoxicity against human HL60 cells; format: cell-based
How it was run: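 HL-60 cells grown at 37 °C in RPMI with L-glutamine and 10% FBS, then seeded at (2–5) × 10⁴ cells/mL, in duplicate, at eight or more concentrations. Compounds were diluted in unsupplemented RPMI and added 1:10. After 48 h of continuous exposure, CyQUANT GR nucleic-acid dye fluorescence was read (ex 485/em 530 nm). IC50 is the concentration giving 50% lower fluorescence than controls, taken from the dose-response curve.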

Compound	log(1/ID50) [1]	log(1/ID50) [2]	Activity [5] [%]	further results
Cc1cccc(C(C)(C)C)c1O	3.73	–	–	–
CC(=O)c1cc(C(C)(C)C)c(O)c(C(C)(C)C)c1	3.94	2.41	–	–
O=[N+]([O-])c1ccc(O)cc1 [P-NITROPHENOL]	3.45	1	<15	log(1/ID50) [3]: 3.28; log(1/ID50) [4]: 3.36
Oc1ccc(Cl)cc1 [PARACHLOROPHENOL]	4.29	–	<15	log(1/ID50) [3]: 3.45; log(1/ID50) [4]: 3.89
NS(=O)(=O)c1ccc(O)cc1	2.5	–	<15	log(1/ID50) [3]: 2.31; log(1/ID50) [4]: 2.11
Oc1ccccc1I	3.95	2.38	<15	–
Cc1cc(C)c(O)c(C)c1	3.2	–	–	–
COc1cc(N)cc(OC)c1O	5.52	3.1	–	–
C[C@]12CCc3c(ccc4cc(O)ccc34)[C@@H]1CCC2=O [EQUILENIN]	–	–	–	log(1/ID50) [6]: 3.9
Cc1ccc(O)c(C)c1	3.04	–	–	–
COc1cc(OC)c(O)c(OC)c1	–	2.2	–	–
Oc1cccc(Cl)c1	–	–	<15	–
CC(C)(c1ccc(O)cc1)c1ccc(O)cc1 [BISPHENOL A]	–	–	<15	log(1/ID50) [3]: 4.18; log(1/ID50) [4]: 3.96
CC(C)Cc1ccccc1O	3.9	–	<15	–
Oc1ccc(O)cc1 [HYDROQUINONE]	4.59	–	<15	–
C[C@]12CC[C@@H]3c4ccc(O)cc4CC[C@H]3[C@@H]1CC[C@@H]2O [ESTRADIOL]	–	–	–	log(1/ID50) [6]: 3.6
CC(C)c1ccccc1O	3.5	2.38	<15	–
COCc1cc(C(C)(C)C)c(O)c(C(C)(C)C)c1	3.93	2.9	–	–
Oc1cccc(Br)c1	3.82	1	<15	–
CC(=O)Nc1ccc(O)cc1 [ACETAMINOPHEN]	3.73	–	<15	–
Oc1ccccc1F	3.2	–	<15	–
Oc1ccc(Br)cc1	–	–	<15	–
Cc1cccc(C)c1O	3.02	–	–	–
Nc1cc([N+](=O)[O-])ccc1O [2-AMINO-4-NITROPHENOL]	–	2.46	–	–
Cc1ccc(O)c(C(C)(C)C)c1	3.8	–	–	–

Compound	log(1/ID50) [1]	log(1/ID50) [2]	Activity [5] [%]	further results
Oc1cccc(F)c1	3.46	0.82	<15	–
Cc1cc(Br)ccc1O	3.46	–	–	–
CC/C(=C(/CC)c1ccc(O)cc1)c1ccc(O)cc1 [DIETHYLSTILBESTROL]	–	–	–	log(1/ID50) [6]: 4
CCCCCCCCCc1ccc(O)cc1 [4-NONYLPHENOL]	4.75	–	<15	–
O=[N+]([O-])c1cccc(O)c1 [3-NITRO-PHENOL]	3.48	0.79	<15	–
COc1cc(C(C)(C)C)c(O)c(C(C)(C)C)c1	3.71	2.87	–	–
N#Cc1ccc(O)cc1 [4-CYANOPHENOL]	3.44	0.1	<15	–
Nc1ccccc1O [QUESTIOMYCIN B]	5.16	2.29	<15	–
COc1cccc(O)c1 [1-hydroxy-3-methoxybenzene]	3.71	1.31	<15	–
OCc1ccccc1O [SALICYL ALCOHOL]	2.7	–	<15	–
Cc1ccc(O)c(N)c1	–	2.09	–	–
CCc1cccc(O)c1	3.71	–	<15	–
Cc1ccc(O)c(O)c1	5.03	–	–	–
CSc1ccccc1O	3.7	–	<15	–
Cc1cc([N+](=O)[O-])ccc1O	3.49	–	–	–
CC(C)(C)c1cccc(C(C)(C)C)c1O	3.85	1.9	–	–
CCc1cc(C(C)(C)C)c(O)c(C(C)(C)C)c1	3.91	2.43	–	–
Nc1cccc(O)c1 [3-AMINOPHENOL]	–	1.25	<15	–
Oc1ccc(I)cc1	3.86	–	<15	log(1/ID50) [3]: 4.29; log(1/ID50) [4]: 3.86
COc1cc(NC(C)=O)cc(OC)c1O	3.99	2.5	–	–
COc1ccccc1O.Cl [GUAIACOL HYDROCHLORIDE]	3.78	–	<15	–
CCCc1ccccc1O	3.49	2.16	<15	–
COc1cc(C(C)=O)cc(OC)c1O [ACETOSYRINGONE]	3.06	2.8	–	–
CC(C)(C)c1cc(C#N)cc(C(C)(C)C)c1O	4.68	2.88	–	–
CC(C)(C)c1ccc(O)cc1	–	–	<15	–

Compound	log(1/ID50) [1]	log(1/ID50) [2]	Activity [5] [%]	further results
Cl.Nc1cccc(O)c1 [3-AMINOPHENOL HYDROCHLORIDE]	4.11	–	<15	–
CCOc1ccccc1O [1-hydroxy-2-ethoxybenzene]	3.25	–	<15	–
CC(=O)Nc1cccc(O)c1 [METACETAMOL]	2.65	1.1	<15	–
Oc1ccccc1Br	3.44	–	<15	–
CC(C)(C)c1ccccc1O	4	2.42	<15	–
CCCCCCCc1ccc(O)cc1	4.49	–	<15	–
Cc1cc(F)ccc1O	3.09	–	–	–
COc1cc(/C=C/C=O)cc(OC)c1O	4.25	2.6	–	–
CC(=O)Oc1cc(C(C)(C)C)c(O)c(C(C)(C)C)c1	4.35	2.8	–	–
O=[N+]([O-])c1ccccc1O [NITROPHENOLATE]	3.34	–	<15	–
COc1ccc(O)c(C)c1	3.39	–	–	–
CCCCc1ccc(O)cc1	4.33	–	<15	–
CN(C)c1cccc(O)c1	4.11	–	<15	–
CC(=O)c1ccc(O)c(C)c1	3.14	–	–	–
CC(C)c1cccc(C(C)C)c1O [PROPOFOL]	3.25	–	–	–
N#Cc1ccccc1O	3.3	–	<15	–
CCCc1ccc(O)cc1	4.04	–	<15	log(1/ID50) [3]: 3.72; log(1/ID50) [4]: 3.73
COc1cc(C)cc(OC)c1O	2.89	2.4	–	–
CCc1ccc(O)c(C(C)(C)C)c1	3.8	–	–	–
Cc1cccc(O)c1 [METACRESOL]	3.54	0.45	<15	–
CCc1ccccc1O	–	2.11	<15	–
COc1cccc(OC)c1O [SYRINGOL]	3.86	2.7	–	–
CC(C)(C)c1cc(CO)cc(C(C)(C)C)c1O	3.88	2.39	–	–
NC(=O)Nc1ccccc1O	3.5	–	<15	–
COc1ccccc1O [GUAIACOL]	–	2.41	<15	–

Compound	log(1/ID50) [1]	log(1/ID50) [2]	Activity [5] [%]	further results
Oc1ccccc1C(F)(F)F	3.22	–	<15	–
Oc1ccc(F)cc1	3.83	–	<15	–
CCc1cccc(CC)c1O	3.26	–	–	–
O=Cc1ccc(O)cc1 [4-HYDROXYBENZALDEHYDE]	3.08	–	<15	–
N#Cc1cccc(O)c1	3.11	1.11	<15	–
CC(C)(C)c1cc(C(C)(C)C)c(O)c(C(C)(C)C)c1	5.05	2.1	–	–
COc1cc(C=O)cc(OC)c1O [SYRINGALDEHYDE]	3.1	2.9	–	–
CC(C)(C)c1ccc(O)cc1.Cl	–	–	<15	–
CCCCCc1ccc(O)cc1	4.47	–	<15	–
Oc1cccc(O)c1 [RESORCINOL]	3.46	0.79	<15	–
CCCCc1ccc(O)cc1.Cl	–	–	<15	log(1/ID50) [6]: 3.52
Oc1ccccc1Cl [2-CHLOROPHENOL]	3.22	–	<15	–
CC(C)(C)c1ccc(O)c(C(C)(C)C)c1	4.24	–	–	–
CC(C)(C)c1cc(C=O)cc(C(C)(C)C)c1O	4.06	2.49	–	–
CC(C)(C)c1cccc(O)c1	3.88	–	<15	–
CC(C)(C)c1cc(O)cc(C(C)(C)C)c1O	4.16	2.5	–	–
Cc1ccccc1O [ORTHOCRESOL]	3.52	1.87	<15	–
CCCCCCOc1ccc(O)cc1	5.5	–	<15	log(1/ID50) [3]: 5.34; log(1/ID50) [4]: 5.37
CC(=O)c1ccc(O)cc1 [4-HYDROXYACETOPHENONE]	–	0.03	<15	–
NC(=O)c1ccc(O)cc1	2.48	–	<15	log(1/ID50) [3]: 2.23; log(1/ID50) [4]: 2.38
Oc1ccccc1O [CATECHOL]	3.75	–	<15	–
CC(C)(C)c1cc([N+](=O)[O-])cc(C(C)(C)C)c1O	4.9	2.49	–	–
CCCCOc1ccc(O)cc1	5.2	0.14	<15	–
